# BB579 growth dn – chemicals that inhibit yeast BB579 growth in restrictive medium (lifespan-shortening candidates) | S. cerevisiae BB579 growth, OD615, 48 h | actives 0.51% (n = 140,000) | inhibition, % at 10 µM;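 active = inhibition above a set limit, 3 SD over the mean compound inhibition, cut at about 44% in these data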
#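 Detection: OD615 turbidity measurement; Material: Saccharomyces cerevisiae DeaD strain BB579, replicative lifespan model yeast; Timing: 48 h exposure, 30 °C; Doses: single 10 µM dose; Medium: CSMM-D restrictive synthetic medium containing dextrose (glucose); Controls: amphotericin B at 10 µg/mL as positive control.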
# TNAP inh hi DEA – inhibitors of human TNAP at high phosphate acceptor concentration. inhibition, % at 20 µM. purified TNAP, CDP-star luminescence, 1 M DEA. actives 0.03% (n = 200,000). AID 1135. P05186;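 active = over 50% inhibition of tissue-nonspecific alkaline phosphatase at 20 µM in the single-dose screen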
# Target sequence (P05186 whole entry, looked up): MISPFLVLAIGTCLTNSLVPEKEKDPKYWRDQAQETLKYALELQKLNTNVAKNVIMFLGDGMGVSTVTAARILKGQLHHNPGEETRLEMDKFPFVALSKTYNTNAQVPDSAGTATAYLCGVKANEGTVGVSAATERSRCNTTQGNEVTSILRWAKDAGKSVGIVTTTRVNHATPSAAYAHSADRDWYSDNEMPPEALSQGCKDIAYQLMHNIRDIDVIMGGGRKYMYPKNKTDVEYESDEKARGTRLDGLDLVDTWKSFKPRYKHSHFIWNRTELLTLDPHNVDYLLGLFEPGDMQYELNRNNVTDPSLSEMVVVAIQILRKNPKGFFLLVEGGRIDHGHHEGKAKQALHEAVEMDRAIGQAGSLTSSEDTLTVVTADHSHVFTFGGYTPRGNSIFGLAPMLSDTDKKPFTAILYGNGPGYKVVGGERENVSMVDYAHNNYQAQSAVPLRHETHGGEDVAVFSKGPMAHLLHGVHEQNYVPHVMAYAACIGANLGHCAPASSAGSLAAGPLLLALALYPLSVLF
# Yeast lifespan up – yeast lifespan extension. S. cerevisiae growth with nicotinamide, OD615; deaD strain in restrictive glucose medium. inhibition of the nicotinamide effect, % at 10 µM. actives 0.68% (n = 130,000);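 active = inhibition above a set limit, placed 3 SD over the median of all compounds, cut at about 26% in these data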
#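 Buffer or medium: CSMM-D glucose medium, restrictive; test system: modified budding yeast, DeaD strain; compound: single dose 10 µM compound, 0.25% DMSO; schedule: culture preincubation 4 h, compound exposure 48 h, both 30 °C; detection: optical density (absorbance) at 615 nm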
# RAM network inh – blocks the yeast RAM network | S. cerevisiae dse1pr::URA3 reporter, 5-FOA growth OD615, 2 d; analog-sensitive cbk1-as2 kinase mutant strain | inhibition, % at 50 µM | actives 1.8% (n = 190,000) | AID 868;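 active = inhibition above a set limit, 3 SD over mean compound inhibition, cut at about 8.4% in these data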;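 also: inhibition rescues growth on 5-FOA so higher OD means more RAM inhibition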
# TNAP act hi DEA – activators of human TNAP at high phosphate acceptor concentration. P05186. purified TNAP, CDP-star luminescence, 1 M DEA, 30 min; active compounds read high; 0 = EDTA background, 1 = DMSO-only activity. activation factor at 20 µM. 200,000 tested, under 10 active. AID 1136;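 active = activation factor at least 2 at 20 µM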
#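 system = human TNAP | amount = enzyme diluted 1/800 final | reagent = 100 µM CDP-star substrate | signal = luminescent substrate turnover signal | dosing = one dose, 20 µM | benchmarks = EDTA negative control, DMSO positive control | measure = activation factor | timing = 30 min reaction, room temperature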
# TNAP inh noacc – inhibitors of human TNAP without phosphate acceptor; actives 0.26% (n = 200,000); purified TNAP, CDP-star luminescence, 30 min; P05186; inhibition, % at 20 µM; AID 1012;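 active = tissue-nonspecific alkaline phosphatase inhibition above about 50% at 20 µM in the single-dose screen, limit read from the data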
# RAM efflux-def – restores 5-FOA growth of efflux-deficient yeast; shares compounds with RAM network inh; S. cerevisiae efflux-deficient reporter strain, 5-FOA growth OD615, 2 days; max inhibition, %; 1,200 tested, under 10 active; call rule not given here
# Hits are given with their value; . = inactive; / = not tested or not shown. A selection: hits, their analogues and other compounds. The true share with any hit is near 2.8%.
SMILES,BB579 growth dn,TNAP inh hi DEA,Yeast lifespan up,RAM network inh,TNAP act hi DEA,TNAP inh noacc,RAM efflux-def
N/C(=N\S(=O)(=O)c1cccs1)c1ccccc1,.,.,.,.,.,.,/
Cc1ccc(S(=O)(=O)Nc2ccc(NC(=O)c3c(F)c(F)c(F)c(F)c3F)cc2)cc1,/,.,/,.,.,.,/
O=C(N/N=C/c1cccs1)/C(=C/c1ccccc1)NC(=O)c1ccccc1,.,.,.,.,.,.,/
CC(C)c1ccc(OCC(=O)Nc2cccc3c2CCCC3)cc1,.,.,.,.,.,.,/
O=C(Cn1c(=O)n(CCCC(=O)NC2CCCC2)c(=O)c2ccccc21)NCCC1=CCCCC1,.,.,.,.,.,.,/
CSc1nc(Cl)c(Cc2ccc(OC(C)C)cc2)c(N2CCOCC2)n1,.,.,.,12,.,.,.
CN(C)c1cccc(C(=O)OCC(=O)Nc2ccccc2-c2ccccc2)c1,.,.,.,.,.,.,/
CN(C(=O)COC(=O)c1sc2ccccc2c1Cl)C1CCCCC1,.,.,.,14,.,.,.
C=CCn1c(SCc2csc(C)n2)nc2sc3c(c2c1=O)CCCCC3,.,.,.,17,.,.,.
C=CCN(c1ccccc1Cl)S(=O)(=O)c1cccc(C(=O)NCCc2ccc(OC)cc2)c1,.,.,.,14,.,.,.
COc1ccccc1NS(=O)(=O)c1cccc(C(=O)OCC(=O)Nc2cc(C)on2)c1,.,.,.,.,.,.,/
COc1ccccc1-c1cc(C(F)(F)F)nc(N2CCN(c3ccccc3)CC2)n1,.,.,.,13,.,.,.
Cc1ccc(NC(=O)COC(=O)Cc2ccsc2)c(C)c1,/,.,/,.,.,.,/
Cc1ccc(S(=O)(=O)N2CCC(=O)N(C(COCc3ccc(Cl)c(Cl)c3)Cc3ccccc3)CC2)cc1 (stereo unspecified),.,.,.,12,.,.,.
COc1ccc(C(=O)COC(=O)C(CCSC)NS(=O)(=O)c2ccc(Cl)cc2)cc1 (stereo unspecified),.,.,.,15,.,.,.
CN1c2ccccc2-c2nc3ccccc3n2C1c1cccs1 (stereo unspecified),.,.,.,.,.,.,/
COc1ccc(-c2ccc(SCC(=O)NCc3ccc4c(c3)OCO4)nn2)cc1OC,/,.,/,12,.,.,.
COc1ccc(C2CC(C(F)(F)F)n3nc(C(=O)NCc4cn(C)nc4C)c(Cl)c3N2)cc1 (stereo unspecified),.,.,.,.,.,.,/
O=C(CSCc1cccc(Cl)c1)NCc1ccc2c(c1)OCO2,.,.,.,.,.,.,/
CCn1c(N2CCN(C(=S)NCCc3ccccc3)CC2)nc2ccccc21,.,.,.,.,.,.,/
Cc1ccc(S(=O)(=O)CC2CSc3nc4ccccc4n32)cc1 (stereo unspecified),.,.,.,.,.,.,/
CNc1nc(Nc2ccc(Br)cc2)nc(N)c1[N+](=O)[O-],.,.,.,.,.,.,/
CCCCNS(=O)(=O)c1ccc(NS(=O)(=O)c2c(C)cc(C)cc2C)cc1,.,.,.,12,.,.,.
N#Cc1nc(COc2ccccc2)oc1N1CCN(c2cccc(Cl)c2)CC1,.,.,.,12,.,.,.
Cc1ccc(S(=O)(=O)N2CCC(=O)N(C(COCc3ccc(C(F)(F)F)cc3)C(C)C)CC2)cc1 (stereo unspecified),.,.,.,12,.,.,.
SMILES,BB579 growth dn,TNAP inh hi DEA,Yeast lifespan up,RAM network inh,TNAP act hi DEA,TNAP inh noacc,RAM efflux-def
CCOC(=O)C(C)(C)N(Cc1cccc(C)c1)S(=O)(=O)c1cccc([N+](=O)[O-])c1,.,.,.,13,.,.,.
CCOC(=O)c1cnn(-c2nc(-c3ccc(C)cc3)cs2)c1C(F)(F)F,.,.,.,12,.,.,.
COC(=O)C(Sc1nc(C)cc(C)c1C#N)c1ccccc1 (stereo unspecified),.,.,.,12,.,.,.
CN(C)S(=O)(=O)c1cc(NC(=O)COC(=O)CCSc2ccc(Cl)cc2)ccc1Cl,.,.,.,.,.,.,/
O=C(CC(Nc1ccccc1Cl)C(=O)OCC(=O)c1cccs1)c1ccccc1 (stereo unspecified),.,.,.,19,.,.,.
O=C(NCC1CCCO1)C(c1cccs1)N(Cc1ccccc1Cl)C(=O)c1ccc(-c2ccccc2)[nH]1 (stereo unspecified),.,.,.,.,.,.,/
COC(=O)N/N=C/c1ccc(OS(=O)(=O)c2ccc(C)cc2)c(OC)c1,/,.,/,.,.,.,/
CCOC(=O)c1c(C)[nH]c(N=Nc2cccc(C)c2)c1C,.,.,.,12,.,.,.
COc1ccc(CNC(N)=O)cc1,.,/,/,.,/,/,/
CCCC(=O)NNc1cc(=O)c2c(=O)n(C)c(=O)n(C)c2[nH]1,.,.,.,.,.,.,/
C=CCn1c(SCC(=O)NC23CC4CC(CC(C4)C2)C3)nc2cc(C(=O)O)ccc2c1=O,/,.,/,.,.,.,/
N#Cc1nc(COc2ccccc2)oc1N1CCCCC1,.,.,.,.,.,.,/
C=CCc1cccc(/C=N/NC(=O)C(C)Nc2ccc(C)cc2)c1O (stereo unspecified),.,.,.,16,.,.,.
COCCn1c(=NC(=O)c2sc3ccccc3c2Cl)sc2cc(S(N)(=O)=O)ccc21,.,.,.,16,.,.,.
COc1ccc(/C=C/C(=O)Nc2cc(S(=O)(=O)N3CCCCC3)ccc2N2CCCCC2)cc1OC,.,.,.,12,.,.,.
O=C(COc1ccc2c(c1)C(=O)CC1(CCCCC1)O2)NCc1ccccc1,.,.,.,12,.,.,.
CCOc1ccc2nc3c(cc2c1)CN(CCOC)C(=NCCOC)S3,.,.,.,14,.,.,.
FC(F)(F)c1cccc(NC(=S)NCC2COc3ccccc3O2)c1 (stereo unspecified),.,.,.,.,.,.,/
CCN(CC)CCNC(=O)c1cc2c(-c3ccc(Cl)cc3)nn(C)c2s1,.,.,.,.,.,.,/
O=C(Nc1ccn(Cc2ccccc2F)n1)c1ccc(COc2ccc(Br)cc2)cc1,.,.,.,16,.,.,.
Cc1ccc(S(=O)(=O)N(CC(=O)Nc2ccccc2C(=O)O)c2cccc(Cl)c2C)cc1,.,.,.,14,.,.,.
